Laboratory results: ChEMBL document CHEMBL3244024, “Synthesis and antiallergic activity of some mono- and disubstituted xanthone-2-carboxylic acids” (1978)

test system: Rattus norvegicus; assay: Antiallergic activity in iv dosed Sprague-Dawley rat assessed as inhibition of egg albumin-induced passive cutaneous anaphylaxis after 15 to 25 mins relative to disodium cromoglycate; format: functional
In short: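 Reaginic antiserum from rats immunized with 1.25 mg egg albumin sc plus H. pertussis vaccine ip, bled 11 days later. Recipient rats sensitized intradermally with two antiserum dilutions in 0.1 mL saline. Challenged 24 h later iv with 1.0 mL buffered saline (pH 7.2) holding 1.0 mg albumin, 0.5% Evans blue and test compound. Usually three doses (fivefold increments), ≥5 rats per group.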

`CCCCOc1cc([S+](C)[O-])cc2c(=O)c3cc(C(=O)O)ccc3oc12` (stereo not given) was tested, and the “fold change (FC)” value was 260.

test system: Rattus norvegicus; assay: Antiallergic activity in iv dosed Sprague-Dawley rat assessed as inhibition of egg albumin-induced passive cutaneous anaphylaxis after 15 to 25 mins relative to disodium cromoglycate

Point of comparison: `CCOc1cc([S+](C)[O-])cc2c(=O)c3cc(C(=O)O)ccc3oc12` (stereo not given), RPCA relative potency 80. Against it:
- C[S+]([O-])c1cc(OC2CCCC2)c2oc3ccc(C(=O)O)cc3c(=O)c2c1 (stereo not given) — higher, 100
- CC(C)Oc1cc([S+](C)[O-])cc2c(=O)c3cc(C(=O)O)ccc3oc12 (stereo not given) — higher, 190
- O=C(O)c1ccc2oc3ccc(C(=O)C4CC4)cc3c(=O)c2c1 — lower, 3
- CC(C)Sc1ccc2oc3ccc(C(=O)O)cc3c(=O)c2c1 — lower, 2
- CC(C)CCOc1cc([S+](C)[O-])cc2c(=O)c3cc(C(=O)O)ccc3oc12 (stereo not given) — higher, 100
- CS(=O)(=O)c1ccc2oc3ccc(C(=O)O)cc3c(=O)c2c1 — lower, 7
- O=C(O)c1ccc2oc3ccc(C(=O)C4CCCC4)cc3c(=O)c2c1 — lower, 2
- CCC(=O)c1ccc2oc3ccc(C(=O)O)cc3c(=O)c2c1 — lower, 2
- CC(=O)c1ccc2oc3ccc(C(=O)O)cc3c(=O)c2c1 — lower, 6
- CCCOc1cc([S+](C)[O-])cc2c(=O)c3cc(C(=O)O)ccc3oc12 (stereo not given) — lower, 50
- Cc1ccc2oc3ccc(C(=O)O)cc3c(=O)c2c1C — lower, 0.2
- C[S+]([O-])c1ccc2oc3ccc(C(=O)O)cc3c(=O)c2c1 (stereo not given) [TIXANOX] — lower, 25
- Cc1cc2oc3ccc(C(=O)O)cc3c(=O)c2cc1C — lower, 0.2
- CCCCCOc1cc([S+](C)[O-])cc2c(=O)c3cc(C(=O)O)ccc3oc12 (stereo not given) — higher, 90
- CC(C)C(=O)c1ccc2oc3ccc(C(=O)O)cc3c(=O)c2c1 — lower, 3
- CSc1ccc2oc3ccc(C(=O)O)cc3c(=O)c2c1 — lower, 5
- COc1cc(OC)c2oc3ccc(C(=O)O)cc3c(=O)c2c1 — lower, 6
- CC(C)[S+]([O-])c1ccc2oc3ccc(C(=O)O)cc3c(=O)c2c1 (stereo not given) — lower, 4
- COc1cc2oc3ccc(C(=O)O)cc3c(=O)c2cc1OC — lower, 2
- Cc1cc(C)c2oc3ccc(C(=O)O)cc3c(=O)c2c1 — lower, 1
- CCCCCCCCOc1cc([S+](C)[O-])cc2c(=O)c3cc(C(=O)O)ccc3oc12 (stereo not given) — lower, 35
- CCCCOc1cc([S+](C)[O-])cc2c(=O)c3cc(C(=O)O)ccc3oc12 (stereo not given) — higher, 260
- COc1cc(OC)c2c(=O)c3cc(C(=O)O)ccc3oc2c1 — lower, 0.1
